According to ChEMBL document CHEMBL1135118, “Aromatic farnesyl diphosphate analogues: vinyl triflate-mediated synthesis and preliminary enzymatic evaluation” (Bioorg Med Chem Lett, 2002):

Key:
Assay type in all cases: protein-complex assay
[1] = system: C/C(=C\COP(=O)(O)OP(=O)(O)O)CCc1ccc(-c2ccccc2)cc1; experiment: Binding affinity for Farnesyltransferase
Procedure, shortened: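 Continuous fluorimetric farnesylation assay with purified recombinant mammalian FTase and dansyl-GCVLS peptide as cosubstrate. FPP analogue or E,E-FPP supplied as a varied substrate in 52 mM Tris–HCl pH 7.0 with 5.8 mM DTT, MgCl₂, ZnCl₂ and 0.4% n-dodecyl-β-D-maltoside. Reaction started with enzyme; fluorescence (ex 350/em 486 nm) recorded for 300 s at 30 °C. Initial fluorescence rates were converted to velocities for Km.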

[2] = target: T1, Protein farnesyltransferase (Homo sapiens, UniProt P49354+P49356); experiment: Inhibitory activity against mammalian protein-Farnesyltransferase at 10 uM
[3] = target: T1, Protein farnesyltransferase; experiment: Inhibitory activity against mammalian protein-farnesyltransferase
Procedure, shortened: (§1)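 Inhibition read in the continuous fluorescence assay with recombinant mammalian FTase and dansyl-GCVLS peptide at 30 °C for 300 s (ex 350/em 486 nm). Tris–HCl pH 7.0 buffer held DTT, MgCl₂, ZnCl₂ and 0.4% dodecyl maltoside. E,E-FPP was fixed while analogue amounts varied; farnesylation rate was measured for each.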

[4] = target: T1, Protein farnesyltransferase; experiment: Inhibitory activity against mammalian protein-Farnesyltransferase; procedure, shortened: as §1

Protein farnesyltransferase (Homo sapiens) (from UniProt P49354+P49356)
Km [1]: 0.8 µM

C/C(=C\COP(=O)(O)OP(=O)(O)O)CCc1ccccc1-c1ccccc1
IC50 [2]: > 10 µM

C/C(=C\COP(=O)(O)OP(=O)(O)O)COCc1ccc(C(=O)c2ccccc2)cc1
IC50 [3]: 2.3 µM

C/C(=C\COP(=O)(O)OP(=O)(O)O)CCc1ccc2ccccc2c1
IC50 [4]: 5.4 µM
